Measured values collected from several papers.
Each line is one published result; the experiments were not run side by side.
Target: Glycogen synthase kinase-3 alpha (GSK3A, Homo sapiens, UniProt P49840)

Structure (SMILES) | test | conditions | endpoint | value
O=C(Nc1cnn(-c2csc(C(=O)NC3COC3)c2)c1)Nc1c(F)cccc1Cl | enzyme activity, inhibitor | 5 µM | remaining activity | 93.5%
Cc1c[nH]c2nccc(Oc3c(F)cc(Nc4cc(Cl)nc(N)n4)cc3F)c12 | cell-free assay, competition with immobilised ligand | 0.1 µM | remaining binding | 95%
c1ccc(CNc2nc(N3CCOc4ccccc43)nc3c2CCCC3)cc1 | target engagement in cells, inhibitor, chemoproteomics | 20 mM | inhibition | 0%
CS(=O)(=O)N1CCCC(NC(=O)[C@H](CCC2CCCCC2)NC(=O)c2ccc(CNC(=O)c3cnc4ccccn34)cc2)C1 (stereo partly drawn) | cell-free assay, competition with immobilised ligand | 0.1 µM | remaining binding | 100%
N#CCCc1ccc2c(c1)-c1[nH]c3ccc([N+](=O)[O-])cc3c1CC(=O)N2 | cell-free assay | 0.5 µM | remaining signal | 0.804%
Cc1ccc(NC(=O)c2ccc(C)c(C(F)(F)F)c2)cc1C#Cc1nn(C2CCC(O)CC2)c2ncnc(N)c12 (stereo not drawn) | cell-free assay, inhibitor | 10 µM | remaining signal | 79%
COc1cc2ncnc(Nc3ccc(Oc4ccccc4)c(C)c3C)c2cc1OC | enzyme activity, inhibitor | 1 µM | inhibition | 2%
CCN(CC)CCNC(=O)c1c(C)[nH]c(/C=C2\C(=O)Nc3ccc(F)cc32)c1C | enzyme activity, inhibitor | 0.3 µM | inhibition | 2%
Cc1ccc(C(=O)NCc2ccsc2)cc1C#Cc1cn(C(C)C)c2ncnc(N)c12 | enzyme activity, inhibitor | 1 µM | activity vs control | 91%
Cc1ccc(Nc2nccc(N(C)c3ccc4c(C)n(C)nc4c3)n2)cc1S(N)(=O)=O | enzyme activity, inhibitor | 10 µM | inhibition | 48%
O=C1Cc2c([nH]c3ccc([N+](=O)[O-])cc23)-c2ccccc2N1 | cell-free assay | 0.5 µM | remaining signal | 0.971%
Cn1cnc(Br)c1C1=CN(c2ncnc3[nH]cnc23)CCS1 | enzyme activity, inhibitor, radiometric | 2 µM | inhibition | 84.1%
CN1CC(Oc2cnc(C#N)cc2-c2ccn3nc(NC(=O)C4CC4)cc3c2)C1 | enzyme activity, inhibitor | 1 µM | inhibition | -14%
O=C1NC(=O)c2cc(Nc3ccc(F)cc3)c(Nc3ccc(F)cc3)cc21 | cell-free assay, inhibitor | 0.5 µM | remaining signal | 88.2%
CN([C@@H]1CCc2c(CC(=O)O)c3cc(S(C)(=O)=O)ccc3n2C1)S(=O)(=O)c1ccc(F)cc1 | cell-free assay, competition with immobilised ligand | 1 µM | remaining binding | 100%
CCN(CC)c1ccc(C2=NNC(=O)CC2C)cc1[N+](=O)[O-] (stereo not drawn) | enzyme activity, inhibitor | 10 µM | remaining activity | 89%
O=C(O)[C@@H]1[C@@H](Cn2nnc3ccccc3c2=O)CC[C@H]1C(=O)c1ccc(OCCC2CCOCC2)cc1 | cell-free assay, competition with immobilised ligand | 1 µM | remaining binding | 93%
Cc1cc(NC(=O)c2cccc3cc(-c4cccc5[nH]nc(N)c45)ccc23)ccc1F | enzyme activity, inhibitor | 0.1 µM | activity vs control | 121%
CNC(=O)Nc1ccc2c(c1)CC[C@@]21OC(=O)N(CC(=O)N(Cc2ccc(F)cc2)[C@@H](C)C(F)(F)F)C1=O | cell-free assay, competition with immobilised ligand | 1 µM | remaining binding | 99%
CC(C)(C)c1nc2c(s1)c1nc(N)ncc1c1ccc(NS(=O)(=O)c3c(F)cccc3F)c(F)c12 | enzyme activity, inhibitor, radiometric | 1 µM | remaining activity | 88%
Cc1nc(Cc2cccc(C(F)(F)F)c2)sc1-c1ccc(C(N)=O)nc1 | cell-free assay, competition with immobilised ligand | 1 µM | remaining binding | 82%
O=S(=O)(Nc1cc(Sc2ncn[nH]2)c(O)c2ccccc12)c1ccc(-c2ccccc2)cc1 | enzyme activity, inhibitor | 1 µM | remaining activity | ≥ 75%
Nc1c(C(=O)NCc2ccc(C(=O)NCCCC3CCCCC3)cc2)cnn1-c1ccccc1 | cell-free assay, competition with immobilised ligand | 0.1 µM | remaining binding | 100%
Nc1nc(Nc2ccc(S(N)(=O)=O)cc2)sc1C(=O)c1ccccc1[N+](=O)[O-] | enzyme activity, inhibitor | 0.1 µM | inhibition | 73 to 75%
O=C(Nc1cnn(-c2csc(C(=O)NC3COC3)c2)c1)Nc1ccccc1Cl | enzyme activity, inhibitor | 5 µM | remaining activity | 97.4%
O=C(N[C@H]1CCCCC/C=C\C2C[C@@]2(C(=O)O)NC(=O)[C@@H]2C[C@@H](Oc3ccncc3)CN2C1=O)OC1CCCC1 (stereo partly drawn) | cell-free assay, competition with immobilised ligand | 1 µM | remaining binding | 100%
COc1cc2ncnc(Nc3ccc(F)c(Cl)c3)c2cc1OCCCN1CCOCC1 | cell-free assay | 0.5 µM | remaining signal | 99.7%
